# Bioassay records (PubChem)
# Efflux pump mplx – inhibitors of Candida antifungal efflux pumps expressed in yeast; AID 485275; inhibition, % at 10 µM; S. cerevisiae Candida pump triplex, Nile Red efflux; 0.44% of 330,000 active;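 active = plate passing quality check with inhibition over a set limit, or well fluorescence over plate mean plus 4 SD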;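 note: Nile Red retained in pooled yeast measured as flow cytometry median fluorescence; 0% = buffer negative control and 100% = Enniatin B positive control; higher means more Nile Red kept so more efflux inhibition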
# AI-2 QS modul – modulators of Vibrio harveyi AI-2 quorum sensing system. 0.4% of 300,000 active. AID 2094. activity change, % at 7.5 µM. Vibrio harveyi JMH597 AI-2 luminescence/OD600 ratio, 9 h; active compounds read low; strain lacks LuxN and CqsS sensors; 0 = neutral-control median; in the data active = activity change below about -75%, passing the limit was not always enough; inconclusive = no clear call, values can overlap the other calls;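 note: luminescence divided by OD600 gain over 9 h not by final OD600 alone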
# HDAC3 inh – blocks human histone deacetylase 3. O15379. recombinant HDAC3, fluorogenic peptide/trypsin coupled, fluorescence. inhibition, % at 8.3 µM. 0.15% of 320,000 active; in the data active = inhibition above about 26%, passing the limit was not always enough; inconclusive = no clear call, values can overlap the other calls
# Target sequence (O15379 whole entry, looked up): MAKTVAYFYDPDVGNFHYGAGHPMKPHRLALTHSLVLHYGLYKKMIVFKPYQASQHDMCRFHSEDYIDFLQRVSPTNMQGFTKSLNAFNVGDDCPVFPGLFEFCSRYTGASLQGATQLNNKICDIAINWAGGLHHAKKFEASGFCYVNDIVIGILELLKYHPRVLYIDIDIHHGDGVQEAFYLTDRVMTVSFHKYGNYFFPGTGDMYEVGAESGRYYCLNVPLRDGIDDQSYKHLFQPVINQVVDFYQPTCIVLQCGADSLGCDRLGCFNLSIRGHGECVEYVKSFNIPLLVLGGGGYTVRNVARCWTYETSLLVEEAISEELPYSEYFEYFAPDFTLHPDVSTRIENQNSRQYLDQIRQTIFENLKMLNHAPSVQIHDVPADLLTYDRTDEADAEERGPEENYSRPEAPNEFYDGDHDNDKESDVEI
# PolyA inh – blocks polyadenylation in yeast reporter cells; activity score, % at 12 µM; AID 1875; S. cerevisiae SKY197-pL101 polyadenylation reporter, beta-gal luminescence; efflux-impaired pdr1/pdr3 knockout yeast; score 100 = 6 SD above DMSO; 0.02% of 300,000 active;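 active = lowest replicate activity score at least 50, where 100 means six control SD above control mean; inconclusive = lowest score under 50 but half or more replicates reach 50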;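 note: yeast exposed to compound for 9 h at 30 °C; higher score means more reporter readthrough which indicates perturbed polyadenylation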
# T cruzi repl – blocks replication of Trypanosoma cruzi | 1.4% of 300,000 active | inhibition, % (test concentration not listed) | T. cruzi beta-gal in NIH3T3, luminescence, 90 h;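 active = mean inhibition across valid replicates above about 55%, limit read from the data; inconclusive = mean below that limit but half or more replicates reach it; inactive = mean below it, under half of replicates reach it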;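 note: signal also drops with host cell toxicity which is not excluded here; 0% = plate median of DMSO wells and 100% = zero luminescence signal; higher percent means less beta-gal luminescence so fewer parasites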
#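 Test system: β-gal T. cruzi (Tulahuen C4) inside NIH/3T3 cells / Quantity: 5,000 cells/well / Measured by: luminescence from GalScreen with 0.05% NP40, read after 60 min / Medium: DMEM plus 2% FBS / Measure: parasite load inhibition, % / Reagent: Tulahuen C4 trypomastigotes, 5000/well / Schedule: co-culture of at least 90 h after 3 h attachment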
# Active calls of the source: *; ? = inconclusive; / = not tested or not shown. Hits are enriched below; roughly 2.2% of the tested compounds scored in any of these assays.
SMILES,Efflux pump mplx,AI-2 QS modul,HDAC3 inh,PolyA inh,T cruzi repl
Cc1cccn2c(=O)c3cc(C(=O)NC4CCCCC4)c(=N)n(Cc4ccccc4)c3nc12,-5,23,-57,7,58*
Cc1ccc(N(CC(=O)NCC2CCCO2)S(=O)(=O)c2ccccc2)c(C)c1 (stereo not drawn),0,23,-4,25,-5
CCCCn1c(=N)n(CC(=O)C(C)(C)C)c2ccccc21,0,20,14,5,62*
CC1CCC2(CC1)NC(=O)N(CC(=O)Nc1cccc(C#N)c1)C2=O (stereo not drawn),0,/,/,/,/
c1ccc(CC2CCN(C3=Nc4cccc5cccc3c45)CC2)cc1,0,24,8,-12,66*
C=CCn1c(C)cc(-c2csc(NC(=O)CCc3nc4ccccc4c(=O)[nH]3)n2)c1C,0,43,6,4,0
OCCN1CCN(c2ncnc3c2sc2nc(N4CCOCC4)c4c(c23)CCC4)CC1,0,11,7,-12,60*
Cc1ccc(N(CC(=O)NCC2CCCO2)C(=O)CCC(=O)Nc2nccs2)cc1 (stereo not drawn),0,27,1,10,-4
COc1ccccc1C(=O)N/C(=C\c1cn(C)c2ccccc12)C(=O)NCCCN1CCOCC1,0,18,9,-3,-5
COc1ccc(-c2nc3ccccc3c(=O)n2CC(C)C)cc1,0,23,4,2,5
Cc1nc2c(ccc3nc(NC(=O)c4ccc5c(c4)OCCO5)sc32)s1,0,43,5,-7,57*
COc1ccc(CN(C)CC2CCCN(CCc3ccccc3C)C2)cc1O (stereo not drawn),0,6,-1,6,31
CCOc1ccc(S(=O)(=O)N(C)c2ccc(OCC(=O)Nc3nc(-c4cc(OC)ccc4OC)cs3)cc2)cc1,0,19,2,-3,15
Cc1cccnc1NC(=O)CCCNC(=O)c1ccc(Cl)cc1,0,10,8,-26,-13
CCOc1ccc(N(CC(=O)Nc2ccc(OC)cc2)C2=NC3CS(=O)(=O)CC3S2)cc1 (stereo not drawn),0,18,/,7,10
O=C(Cc1ccc(Br)cc1)Nc1ncc([N+](=O)[O-])s1,0,7,4,-16,60*
CN(C)CCNC(=S)Nc1ccc(F)c(F)c1F,0,6,4,9,11
Cc1ccccc1NC(=O)c1ccc(Nc2c([N+](=O)[O-])cc([N+](=O)[O-])c3ccccc23)cc1,0,12,/,-49,63*
CCCn1c(NC(=O)c2ccc([N+](=O)[O-])o2)nc2ccccc21,0,31,5,-7,58*
COc1ccc2cc(CN(Cc3cccnc3)Cc3nnnn3Cc3ccccc3)c(=O)[nH]c2c1,0,10,3,-6,62*
COc1cc2ccccc2cc1C(=O)Nc1ccc(C)cn1,0,11,-10,-4,5
O=C1S/C(=C\c2ccccc2)C(=O)N1CC(O)Cn1c2ccccc2c2ccccc21 (stereo not drawn),0,-7,-4,-2,58*
Cc1cccc(N2CCN(c3nc(C)cc(C)c3C#N)CC2C)c1 (stereo not drawn),0,15,3,-19,65*
Oc1ccc(CN2CCC(Cc3ccccc3)CC2)c2cccnc12,/,-50,/,-30,50
COc1ccc(N2CCN(C(CNC(=O)C(C)C)c3ccc4c(c3)OCO4)CC2)cc1 (stereo not drawn),0,6,-1,-2,-24
SMILES,Efflux pump mplx,AI-2 QS modul,HDAC3 inh,PolyA inh,T cruzi repl
SC(COCc1ccccc1)CN1CCN(Cc2ccc3c(c2)OCO3)CC1 (stereo not drawn),0,4,9,33,55*
CC(=O)c1ccc(O)c(CC=C(C)C)c1,0,13,-2,10,3
CN(C)CCCNC(=O)c1ccc(Cl)c(S(=O)(=O)N(C)c2ccccc2)c1,0,25,5,2,65*
CCC(C)NCCOc1ccc(C(C)(C)c2ccccc2)cc1 (stereo not drawn),0,17,1,-31,65*
C=CC[C@@H](CC(=O)NCCO)C(=O)N[C@@H](COC(=O)[C@@H](CC=C)Cc1ccc(F)cc1)Cc1c[nH]c2ccccc12,0,/,26*,/,/
COc1ccc(CC(=O)Nc2nc(-c3ccncc3)cs2)cc1,0,41,-3,-7,67*
COc1ccc(OCCOCCN2CCc3ccccc3C2)cc1,0,11,-3,9,58*
COc1ccccc1CNC(=O)C(=O)NCC1CCCN1S(=O)(=O)c1cccs1 (stereo not drawn),0,17,2,5,62*
OCCN1CCN(Cc2cccc(Oc3ccc(Cl)cc3)c2)CC1,0,14,-3,-29,61*
CCCCN(C(=O)CCC(=O)Nc1cc(C)on1)C(C(=O)NC(C)(C)C)c1cccc(OC)c1OC (stereo not drawn),0,19,2,10,-1
O=C(Oc1cc(-c2ccccc2)no1)c1ccc(Cl)cc1,0,1,-6,2,-15
O=C(O)CCn1c(SCCOc2ccccc2)nc2ccccc21,0,-10,3,-12,-14
CCCCCC(=O)Nc1cccc(C2=NOC3(C2)C[C@@H](C(N)=O)N(C(=O)c2ccc(Cl)cc2)C3)c1 (stereo partly drawn),0,18,9,31,60*
COc1ccc(C2=NCC(CSc3nnc(-c4ccc5c(c4)OCO5)o3)S2)cc1 (stereo not drawn),0,12,-12,-12,57*
FC(F)(F)c1cccc(NC(=S)NNC(=S)Nc2ccc(Cl)cc2)c1,0,?,?,-56,56*
COc1cc(OC)c(OC)cc1/C=C1\CCC/C(=C\c2cc(OC)c(OC)cc2OC)C1=O,/,14,/,-4,59*
Clc1ccc(-c2csc(N/N=C\c3cccnc3)n2)cc1,-1,14,3,-34,55*
O=C(NCC(O)c1ccc2ccccc2c1)c1c(F)cccc1F (stereo not drawn),0,-75*,1,20,1
Oc1ccc(CN2CCN(c3ccccc3)CC2)c2cccnc12,0,4,-3,-25,64*
CCC(C)OC(=O)C[N+](C)(C)CCOC1CC2CCC1(C)C2(C)C (stereo not drawn),0,21,-7,6,64*
Cc1nnc(SCC(=O)NCCC2=CCCCC2)[nH]c1=O,0,/,-2,/,/
O=S(=O)(c1ccc(-c2csc(-c3cccnc3)n2)cc1)N1CCCC1,0,22,13,10,14
COc1ccc(S(=O)(=O)N(n2c(C)nnc2-n2nc(C)cc2C)S(=O)(=O)c2ccc(OC)cc2)cc1,0,11,-4,1,1
N=c1ccn(CC(=O)c2ccc(-c3ccccc3)cc2)cc1,0,/,-2,-12,58*
Cc1cc(-c2nnc(CCC(=O)NC(C)(C)C34CC5CC(CC(C5)C3)C4)o2)no1,0,16,4,11,-6
SMILES,Efflux pump mplx,AI-2 QS modul,HDAC3 inh,PolyA inh,T cruzi repl
CCN1CC(CN(C)Cc2nc(-c3ccco3)oc2C)CC1=O (stereo not drawn),0,15,1,-1,-10
O=C(NCCCN1CCCC1=O)c1cc(S(=O)(=O)N2CCOCC2)ccc1Cl,0,12,0,-10,2
Clc1cccc(N/N=C/c2ccc(N3CCOCC3)cc2)c1,0,37,-1,-15,60*
Cc1ccc(CN(C)CCc2ccccn2)cc1,0,14,-5,4,67*
COc1ccc(C(=O)Nc2ccc([N+](=O)[O-])cn2)c(OC)c1,-2,-6,-11,-13,-2
CCOC(=O)c1c(NC(=O)Cn2cnc([N+](=O)[O-])n2)sc2c1CCCC2,0,-4,6,-3,64*
CCSc1nnc(NC(=O)c2ccccn2)s1,0,-121*,?,-28,40
